The text below walks through data of ChEMBL document CHEMBL4304781, “Development of Highly Selective Pyrimidine-Based Aldosterone Synthase (CYP11B2) Inhibitors” (ACS Med Chem Lett, 2019).

By IC50 is commonly meant the concentration that gives 50% inhibition. A word on the half-life: it is how long it takes for the measured level to halve. By AUC(0-t) is commonly meant exposure summed from dosing to a finite time, without extrapolation to infinity. As usually defined, the Tmax is the time at which the peak concentration occurs. The Cmax is the highest concentration seen after dosing.

Data set [1] has as its target T1, Cytochrome P450 11B2, mitochondrial (Homo sapiens, UniProt P19099).
T1 sequence (P19099 whole entry): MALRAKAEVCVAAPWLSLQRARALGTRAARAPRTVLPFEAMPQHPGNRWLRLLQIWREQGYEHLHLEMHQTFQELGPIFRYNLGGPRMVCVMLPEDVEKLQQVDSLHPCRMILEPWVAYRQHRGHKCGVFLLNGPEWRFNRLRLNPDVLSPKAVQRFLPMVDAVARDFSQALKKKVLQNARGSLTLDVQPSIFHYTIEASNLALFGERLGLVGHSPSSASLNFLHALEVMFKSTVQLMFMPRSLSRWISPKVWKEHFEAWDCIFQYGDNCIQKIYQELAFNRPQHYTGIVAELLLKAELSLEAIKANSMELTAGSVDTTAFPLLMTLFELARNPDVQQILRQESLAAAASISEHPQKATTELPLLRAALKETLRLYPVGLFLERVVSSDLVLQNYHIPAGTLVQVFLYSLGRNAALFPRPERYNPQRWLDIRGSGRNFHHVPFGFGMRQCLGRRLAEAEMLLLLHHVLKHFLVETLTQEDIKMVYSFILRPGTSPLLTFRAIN
Kind of data set: Inhibition of human recombinant CYP11B2 using deoxycorticosterone as substrate incubated for 90 mins by cell-based HPLC analysis. An outline of the steps: (§1)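 Recombinant human CYP11B2 or CYP11B1. Substrate and product steroids both monitored by HPLC-MS. Selectivity taken as CYP11B1 IC50 / CYP11B2 IC50.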

The species entered for a further data set is Homo sapiens. Kind of data set: Selectivity index, ratio of IC50 for human recombinant CYP11B1 to IC50 for human recombinant CYP11B2. In outline: as §1
For data set [2], the target named is T2, Cytochrome P450 11B1, mitochondrial (Homo sapiens, UniProt P15538).
T2 sequence (P15538 whole entry): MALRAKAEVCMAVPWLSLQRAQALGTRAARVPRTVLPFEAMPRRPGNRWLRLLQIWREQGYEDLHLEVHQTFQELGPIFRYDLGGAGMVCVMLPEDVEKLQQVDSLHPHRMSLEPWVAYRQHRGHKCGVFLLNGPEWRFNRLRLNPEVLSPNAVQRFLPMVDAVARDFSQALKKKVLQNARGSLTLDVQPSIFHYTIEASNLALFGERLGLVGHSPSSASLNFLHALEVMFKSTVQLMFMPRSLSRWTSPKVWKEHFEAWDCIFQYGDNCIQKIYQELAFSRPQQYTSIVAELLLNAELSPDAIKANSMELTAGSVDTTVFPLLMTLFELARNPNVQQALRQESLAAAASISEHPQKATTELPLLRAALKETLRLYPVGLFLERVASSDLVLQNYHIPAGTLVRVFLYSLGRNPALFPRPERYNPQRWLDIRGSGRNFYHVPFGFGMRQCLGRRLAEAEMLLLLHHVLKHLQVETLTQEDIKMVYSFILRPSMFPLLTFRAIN
Kind of data set: Inhibition of human recombinant CYP11B1 using deoxycortisol as substrate incubated for 60 mins by cell-based HPLC analysis. The format is ADME. An outline of the steps: as §1

The nature of data set [3]: Stability in cynomolgus monkey liver microsomes assessed as parent compound remaining at 1 uM measured after 65 mins by LC/MS-MS analysis. Type of data set: ADME, Macaca fascicularis, Microsome. The note with it: read-out: Stability. In outline:
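Parent compound percentage remaining after 65 min incubation with cynomolgus monkey liver microsomes.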

A short description of data set [4]: Half life in cynomolgus monkey at 1 mg/kg, po measured after 24 or 72 hrs. Type of data set: ADME, organism-based, Macaca fascicularis. The note with it: in vivo. An outline of the steps: (§2)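 Male cynomolgus monkeys dosed orally at 1 mg/kg in 0.5% CMC, 0.1% Tween-80, 1% DMSO. Plasma drug concentrations followed out to 24 or 72 h. Cmax, Tmax, AUC0-24 and t1/2 derived from plasma levels.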

A short description of data set [5]: AUC (0 to 24 hrs) in cynomolgus monkey at 1 mg/kg, po measured after 24 or 72 hrs. Type of data set: ADME, organism-based, Macaca fascicularis. More on the design: time < 24 hr, dose 1 mg/kg, route oral. The note with it: in vivo. In outline:
as §2

Data set [6] can be described thus: Tmax in cynomolgus monkey at 1 mg/kg, po measured after 24 or 72 hrs. Type of data set: ADME, organism-based, Macaca fascicularis. The note with it: in vivo. An outline of the steps: as §2
Data set [7] in a line: Cmax in cynomolgus monkey at 1 mg/kg, po measured after 24 or 72 hrs. Type of data set: ADME, organism-based, Macaca fascicularis. More on the design: dose 1 mg/kg, route oral. The note with it: in vivo. An outline of the steps:
as §2

Data set [8] in a line: Thermodynamic solubility in phosphate free buffer pH 7.4 incubated for 24 hrs by HPLC/LCMS-MS based shake flask method. Type of data set: physicochemical. The note with it: read-out: Therm_solubility.

SMILES strings stand for the structures. In brackets after ≈: the same amount, converted by molar mass.

Turning to `Fc1cc2nc(-c3cncnc3C3CC3)n(C3CC3)c2cc1F`, the IC50 in data set [1] is 172 nM; in data set [2], greater than 10000 nM. For the same molecule, the Ratio IC50 in the data set listed under Homo sapiens is greater than 58.

Regarding `Fc1ccc2nc(-n3ccnn3)n(C3CC3)c2c1`, the 50% inhibitory concentration (IC50) in [1] came out at 1060 nM; in [2], 9070 nM. The Ratio IC50 in the data set filed under Homo sapiens turned out to be 8.5.

Take `Fc1ccc2nc(-c3cn[nH]c3)n(C3CC3)c2c1`: the results for the IC50 in [1] and in [2] were 782 nM and 1670 nM, respectively. The Ratio IC50 in the data set listed under Homo sapiens is 2.

With `N#Cc1ncncc1-c1nc2cc(F)c(F)cc2n1C1CC1`, the 50% inhibitory concentration (IC50) in [1] came out at 13 nM; in [2], 4990 nM. The remaining at 65 min, 1 µM in [3] stood at 85%. Besides, the Ratio IC50 in the data set filed under Homo sapiens turned out to be 383.

`Fc1cc2nc(-c3cncnc3C(F)F)n(C3CC3)c2cc1F`: in [4], the half-life was 15.3 h. This molecule also had an exposure AUC(0-t) at 24 h in data set [5] of 8.8 µM·h. The figures for the half-maximal inhibitory concentration (IC50) in data set [1] and in data set [2] were 18 nM and 4320 nM, respectively. Further, the Tmax in [6] came out at 1 h. In data set [7], this molecule returned a maximum concentration (Cmax) of 620 nM. Also, the remaining at 65 min, 1 µM in [3] came out at 106%. The Ratio IC50 in the data set filed under Homo sapiens is 240.

Take `Fc1ccc2nc(-c3cncs3)n(C3CC3)c2c1`: the results for the half-inhibitory concentration (IC50) in [1] and in data set [2] were 62 nM and 4520 nM, respectively. Also, in the data set listed under Homo sapiens, the Ratio IC50 was 73.

In the case of `N#Cc1ccc2nc(-c3cncnc3C(F)F)n(C3CC3)c2c1`, the half-life in [4] is 5.4 h. The molecule also came in with an AUC(0-t) at 24 h in data set [5] of 8.3 µM·h. The IC50 in data set [1] was 9 nM; in [2], 2030 nM. In addition, the Tmax in data set [6] is 2 h. The molecule further came in with a peak concentration (Cmax) in data set [7] of 1000 nM. Further, in [3], the remaining at 65 min, 1 µM came out at 84%. The Ratio IC50 in the data set filed under Homo sapiens is 226.

Turning to `Fc1cc2nc(-c3cncnc3NCCC(F)(F)F)n(C3CC3)c2cc1F`, the IC50 in data set [1] stood at 3 nM; in data set [2], 378 nM. Besides, the remaining at 65 min, 1 µM in data set [3] is 55%. Also, the Ratio IC50 in the data set filed under Homo sapiens was found to be 126.

For `Fc1cc2nc(-c3cncnc3)n(C3CC3)c2cc1F`, the results for the concentration for half-maximal inhibition (IC50) in data set [1] and in data set [2] were 22 nM and 2270 nM, respectively. For the same molecule, the remaining at 65 min, 1 µM in [3] was 98%. In the data set filed under Homo sapiens, the Ratio IC50 came to 103.

For `Fc1ccc2nc(-c3cnccn3)n(C3CC3)c2c1`, the IC50 in [1] is 541 nM; in [2], greater than 10000 nM. Besides, the Ratio IC50 in the data set listed under Homo sapiens is greater than 18.

Turning to `CN(C)c1ncncc1-c1nc2cc(F)c(F)cc2n1C1CC1`, the concentration for half-maximal inhibition (IC50) stood at 29 nM in data set [1] and 4630 nM in data set [2]. In [3], the remaining at 65 min, 1 µM worked out at 6%. In addition, in the data set filed under Homo sapiens, the Ratio IC50 came out at 159.

In [4], `N#Cc1ccc2nc(-c3cncnc3C(F)(F)F)n(C3CC3)c2n1` showed a half-life of 5.3 h. This molecule also had an exposure AUC(0-t) at 24 h in [5] of 10.1 µM·h. Moreover, the half-maximal inhibitory concentration (IC50) in data set [1] was 24 nM; in [2], 4810 nM. Further, in data set [6], the Tmax was 0.5 h. Further, in data set [7], the Cmax came to 1680 nM. In addition, the remaining at 65 min, 1 µM in data set [3] was determined as 87%. Further, the Ratio IC50 in the data set listed under Homo sapiens was 200. Also, the solubility thermodynamic at 24 h in [8] was found to be 153 µM (≈ 50.5 µg/mL).

Regarding `Cc1ncncc1-c1nc2cc(F)c(F)cc2n1C1CC1`, the half-life in [4] is 4.2 h. For the same molecule, the AUC(0-t) at 24 h in data set [5] amounted to 3 µM·h. Besides, the Tmax in data set [6] is 0.5 h. This molecule also came in with a Cmax in data set [7] of 1260 nM. Besides, in data set [3], the remaining at 65 min, 1 µM worked out at 72%. Moreover, the Ratio IC50 in the data set filed under Homo sapiens amounted to 244.

`CC(F)(F)c1ncncc1-c1nc2cc(F)c(F)cc2n1C1CC1`: the IC50 in data set [1] was determined as 50 nM; in [2], 5720 nM. Moreover, the Ratio IC50 in the data set filed under Homo sapiens came to 114.

`CCc1ncncc1-c1nc2cc(F)c(F)cc2n1C1CC1`: the figures for the IC50 in data set [1] and in [2] were 8 nM and 3330 nM, respectively. In data set [3], the remaining at 65 min, 1 µM was found to be 78%. Also, the Ratio IC50 in the data set filed under Homo sapiens came to 416.

With `Fc1ccc2nc(-c3cccnn3)n(C3CC3)c2c1`, the IC50 in [1] was 412 nM; in data set [2] it was greater than 10000 nM. In the data set filed under Homo sapiens, the Ratio IC50 is greater than 24.

Turning to `CNc1ncncc1-c1nc2cc(F)c(F)cc2n1C1CC1`, the values for the half-maximal inhibitory concentration (IC50) in [1] and in [2] were less than 2 nM and 390 nM, respectively. Further, in the data set filed under Homo sapiens, the Ratio IC50 is greater than 195.

As for `N#Cc1ccc2nc(-c3cncnc3C(F)(F)F)n(C3CC3)c2c1`, the IC50 in [1] is 16 nM; in data set [2], 4170 nM. For the same molecule, in data set [3], the remaining at 65 min, 1 µM was 62%. For the same molecule, the Ratio IC50 in the data set listed under Homo sapiens stood at 261.

As for `Fc1ccc2nc(-c3cnco3)n(C3CC3)c2c1`, the 50% inhibitory concentration (IC50) in data set [1] and in data set [2] was greater than 10000 nM in each case.

Regarding `CC(C)c1ncncc1-c1nc2cc(F)c(F)cc2n1C1CC1`, the results for the IC50 in [1] and in [2] were 5 nM and 1910 nM, respectively. Besides, in data set [3], the remaining at 65 min, 1 µM amounted to 80%. Besides, the Ratio IC50 in the data set listed under Homo sapiens was 381.

Turning to `Fc1ccc2nc(-c3cncnc3)n(C3CC3)c2c1`, the Ratio IC50 in the data set filed under Homo sapiens is 136.

In data set [4], `N#Cc1ccc2nc(-c3cncnc3C(F)F)n(C3CC3)c2n1` gave a half-life of 7.5 h. In data set [5], this molecule returned an AUC(0-t) at 24 h of 32.2 µM·h. The IC50 stood at 29 nM in data set [1] and 3930 nM in [2]. Moreover, in data set [6], the time to peak (Tmax) was determined as 2 h. In data set [7], this molecule displayed a peak concentration (Cmax) of 2880 nM. Further, the remaining at 65 min, 1 µM in data set [3] amounted to 101%. The Ratio IC50 in the data set filed under Homo sapiens was 135.
